Experimental data reported in PMC2813889 (Toxicon : official journal of the International Society on …, 2009).
Like-named read-outs stand apart in the source and are kept apart here.

Legend:
[1] = target: protein phosphatase 2A (PP2A) (Homo sapiens, UniProt P67775); test: Protein phosphatase 2A inhibition assay; format: biochemical
How it was run: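 Colorimetric PP2A inhibition after a published method. Samples incubated 1 h at room temperature and read at 405 nm. A standard curve of the parent toxin was prepared identically to the samples. Isolated metabolite concentrations were set by LC-MS against a single-point calibration (10 μL of 6.2 μM parent toxin, 50 ng). IC50 taken from activity versus log concentration curves.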

CYP3A5 = CYP3A5 (Homo sapiens, UniProt P20815); test: Incubation of OA with recombinant CYP3A5; format: in vitro ADME; conditions: CYP 3A5 reaction, after 6 hrs of incubation
Sequence of CYP3A5 (P20815 whole entry): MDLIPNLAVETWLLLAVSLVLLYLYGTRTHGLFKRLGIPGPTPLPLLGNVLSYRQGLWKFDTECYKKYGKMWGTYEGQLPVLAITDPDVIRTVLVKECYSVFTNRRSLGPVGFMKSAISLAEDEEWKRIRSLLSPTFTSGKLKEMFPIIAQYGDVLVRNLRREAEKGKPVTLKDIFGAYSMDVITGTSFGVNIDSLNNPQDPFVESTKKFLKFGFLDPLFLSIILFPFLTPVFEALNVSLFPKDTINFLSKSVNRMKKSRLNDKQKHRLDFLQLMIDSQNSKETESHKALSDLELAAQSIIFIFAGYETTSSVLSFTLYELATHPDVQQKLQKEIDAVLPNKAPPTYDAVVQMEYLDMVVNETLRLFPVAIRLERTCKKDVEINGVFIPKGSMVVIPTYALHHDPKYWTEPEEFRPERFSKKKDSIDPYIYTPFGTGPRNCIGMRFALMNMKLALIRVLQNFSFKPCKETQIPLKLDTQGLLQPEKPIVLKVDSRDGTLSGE

CYP3A4 = CYP3A4 (Homo sapiens, UniProt P08684); test: Incubation of OA with recombinant CYP3A4 and CYP3A4 enzyme kinetics; format: in vitro ADME
Sequence of CYP3A4 (P08684 whole entry): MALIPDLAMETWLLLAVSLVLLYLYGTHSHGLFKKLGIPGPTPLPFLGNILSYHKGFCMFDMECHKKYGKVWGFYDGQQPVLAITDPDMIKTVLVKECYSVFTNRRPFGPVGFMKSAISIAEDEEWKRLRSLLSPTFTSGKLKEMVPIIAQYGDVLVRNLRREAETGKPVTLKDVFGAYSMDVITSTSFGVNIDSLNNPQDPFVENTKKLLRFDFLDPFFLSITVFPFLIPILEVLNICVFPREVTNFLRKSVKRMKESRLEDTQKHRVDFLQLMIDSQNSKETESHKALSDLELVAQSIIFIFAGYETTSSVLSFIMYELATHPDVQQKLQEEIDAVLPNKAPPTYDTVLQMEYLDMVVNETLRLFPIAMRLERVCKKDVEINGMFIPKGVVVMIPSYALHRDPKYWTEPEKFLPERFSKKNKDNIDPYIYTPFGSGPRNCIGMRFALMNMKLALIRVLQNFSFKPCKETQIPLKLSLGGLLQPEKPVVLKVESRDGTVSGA

various liver cell lines = conditions: depending on cell line; ref Souid-Mensi, et al., 2008; cited from earlier work
[2] = system: CYP1A1, 1A2, 2C8, 2C9, 2C19, 2D6, 2E1; test: Incubation of OA with the seven other recombinant P450s; format: in vitro ADME, human; conditions: same incubation conditions, limit of detection 0.1 ng OA
[3] = Incubation of OA with pooled human liver microsomes; format: in vitro ADME; conditions: 5 mg mL^-1 protein, 5 μM OA, 37 °C, 30 min

Sequence of protein phosphatase 2A (PP2A) (P67775 whole entry): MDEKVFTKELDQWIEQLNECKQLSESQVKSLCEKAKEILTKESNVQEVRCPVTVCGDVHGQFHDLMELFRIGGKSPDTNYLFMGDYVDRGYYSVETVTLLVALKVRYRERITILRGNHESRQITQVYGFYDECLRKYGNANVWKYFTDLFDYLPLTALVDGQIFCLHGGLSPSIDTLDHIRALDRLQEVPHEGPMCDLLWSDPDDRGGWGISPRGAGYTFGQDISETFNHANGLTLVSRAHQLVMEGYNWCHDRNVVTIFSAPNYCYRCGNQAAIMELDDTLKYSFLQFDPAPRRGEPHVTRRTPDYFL

Compound	IC50 ([1]; read-out: IC50, inhibition of PP2A, 1 h at room temperature, read at 405 nm)	overall yield of all four metabolites (CYP3A5)	overall yield of all four metabolites (CYP3A4; CYP3A4 reaction, after 6 hrs of incubation)	Vmax for the oxidation of OA by CYP3A4 (CYP3A4; double-reciprocal plots, OA 10 μM to 100 μM, 300 pmol 3A4)	Km (CYP3A4; human, recombinant CYP3A4)	LD50 for OA with various liver cell lines (various liver cell lines)	IC50 [1]	metabolism of OA by the seven other P450s [2]	metabolite formation in pooled human liver microsomes [3]
11S-hydroxy okadaic acid [metabolite 2]	1.34 nM								
C=C1[C@@H](O)[C@@H]2O[C@]3(CC[C@H](/C=C/[C@@H](C)[C@@H]4CC(C)=C[C@@]5(O[C@H](C[C@@](C)(O)C(=O)O)CC[C@H]5O)O4)O3)CC[C@H]2O[C@@H]1[C@@H](O)C[C@H](C)[C@H]1O[C@@]2(CCCCO2)CC[C@H]1C [OA, Okadaic acid]		6.1%	31.3%	7.23 nmol of metabolites nmol^-1 min^-1	73.4 µM	10 to 100 nM	0.61 nM	none of the seven other P450s metabolized OA	four metabolites, identical to those formed in CYP3A4 incubations, were produced
